# Measured values taken from ChEMBL document CHEMBL3779864, “Dual Alleviation of Acute and Neuropathic Pain by Fused Opioid Agonist-Neurokinin 1 Antagonist Peptidomimetics” (ACS Med Chem Lett, 2015).
# Calls of active or inactive are those of the source. The rule behind the calls is not given here.
# Columns and labels:
# Rattus norvegicus [1] = test: Antinociceptive activity in Wistar rat model of chronic constriction injury-induced neuropathic pain assessed as reduction in hyperalgesia at 3.5 nmol dosed on day7 after tolerance development with compound12 dosed at 0.8 nmol, it QD for 6 days by cold plate test; format: functional, organism-based
# Summary of the method: (§1)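 Cross-tolerance design in CCI rats: intrathecal dosing once daily for 6 days from day 7 post-CCI (morphine 3.5 nmol, hybrids 0.8 or 1 nmol). On day 7 of dosing (day 14 post-CCI), morphine-tolerant rats received a single hybrid dose and hybrid-tolerant rats received morphine 3.5 nmol. Read by von Frey or cold plate and compared with pretest, day 1 and day 6.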
# Rattus norvegicus [2] = species: Rattus norvegicus; test: Antinociceptive activity in naive Wistar rat at 35 nmol, it after 2 hrs by tail flick test analysis; format: functional, organism-based
# Rattus norvegicus [3] = species: Rattus norvegicus; test: Antinociceptive activity in Wistar rat model of chronic constriction injury-induced neuropathic pain assessed as reduction in hyperalgesia at 0.8 to 3.5 nmol after 30 mins by cold plate test; format: functional, organism-based
# Summary of the method: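 Rats underwent chronic constriction injury of the sciatic nerve. Seven days later, drug was given intrathecally as single injections at increasing doses. Hyperalgesia was read by cold plate test 30 min after dosing and compared with vehicle-treated CCI rats.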
# Rattus norvegicus [4] = species: Rattus norvegicus; test: Antinociceptive activity in Wistar rat model of chronic constriction injury-induced neuropathic pain assessed as reduction in allodynia at 0.8 to 3.5 nmol after 30 mins by von Frey test; format: functional, organism-based
# Summary of the method: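 Rats underwent chronic constriction injury of the sciatic nerve. Seven days later, drug was given intrathecally as single injections at increasing doses. Allodynia was read by von Frey test 30 min after dosing and compared with vehicle-treated CCI rats.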
# Rattus norvegicus [5] = species: Rattus norvegicus; test: Potency index, ratio of antinociceptive activity of compound at 8 to 10 nmol, it to antinociceptive activity of morphine at 35 nmol, it in naive Wistar rat after 30 mins; format: functional
# Rattus norvegicus [6] = species: Rattus norvegicus; test: Antinociceptive activity in Wistar rat model of chronic constriction injury-induced neuropathic pain assessed as reduction in allodynia at 3.5 nmol, it QD for 6 consecutive days by von Frey test; format: functional, organism-based
# Summary of the method: (§2)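 Rats with chronic constriction injury of the sciatic nerve, dosed intrathecally once daily for 6 consecutive days starting day 7 post-CCI. Allodynia measured by von Frey, hyperalgesia by cold plate. Doses: morphine 3.5 nmol, hybrids 0.8 or 1 nmol. Compared with vehicle-treated CCI rats and with morphine-treated CCI rats.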
# Rattus norvegicus [7] = species: Rattus norvegicus; test: Antinociceptive activity in Wistar rat model of chronic constriction injury-induced neuropathic pain assessed as reduction in hyperalgesia at 3.5 nmol, it QD for 6 consecutive days by cols plate test; format: functional, organism-based; summary of the method: as §2
# Rattus norvegicus [8] = species: Rattus norvegicus; test: Antinociceptive activity in Wistar rat model of chronic constriction injury-induced neuropathic pain assessed as reduction in allodynia at 1 nmol, it QD for 6 consecutive days by von Frey test; format: functional, organism-based; summary of the method: as §2
# Rattus norvegicus [9] = species: Rattus norvegicus; test: Antinociceptive activity in Wistar rat model of chronic constriction injury-induced neuropathic pain assessed as reduction in hyperalgesia at 1 nmol, it QD for 6 consecutive days by cols plate test; format: functional, organism-based; summary of the method: as §2
# Rattus norvegicus [10] = species: Rattus norvegicus; test: Antinociceptive activity in Wistar rat model of chronic constriction injury-induced neuropathic pain assessed as reduction in hyperalgesia at 1 nmol, it QD for 6 consecutive days measured on day-4 and day-5 by cold plate test relative to morphine; format: functional, organism-based; summary of the method: as §2
# Rattus norvegicus [11] = test: Antinociceptive activity in Wistar rat model of chronic constriction injury-induced neuropathic pain assessed as reduction in hyperalgesia at 3.5 nmol dosed on day7 after tolerance development with compound13 dosed at 1 nmol, it QD for 6 days by cold plate test; format: functional, organism-based; summary of the method: as §1
# Rattus norvegicus [12] = test: Antinociceptive activity in Wistar rat model of chronic constriction injury-induced neuropathic pain assessed as reduction in hyperalgesia at 1 nmol dosed on day7 after tolerance development with morphine dosed at 3.5 nmol, it QD for 6 days by cold plate test; format: functional, organism-based; summary of the method: as §1
# Rattus norvegicus [13] = test: Antinociceptive activity in Wistar rat model of chronic constriction injury-induced neuropathic pain assessed as reduction in allodynia at 1 nmol dosed on day7 after tolerance development with morphine dosed at 3.5 nmol, it QD for 6 days by von Frey test; format: functional, organism-based; summary of the method: as §1
# Substance-P receptor = Substance-P receptor (Homo sapiens, UniProt P25103); test: Displacement of [3H]SP from human NK1 receptor transfected in CHO cells by liquid scintillation counting method; format: cell-based
# Summary of the method: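 hNK1 receptor expressed in CHO cells, measured as [3H]SP displacement. Values are means of 3–4 experiments.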
# Mu-type opioid receptor [14] = target: Mu-type opioid receptor (Cavia porcellus, UniProt P97266); test: Agonist activity at mu opioid receptor in guinea pig ileum assessed as inhibition of electrically-stimulated muscle contraction; format: tissue-based
# Summary of the method: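 Guinea pig ileum preparation used as the MOR-representative functional assay. Values are means of 3–4 experiments.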
# [15] = target: Delta-type opioid receptor (Mus musculus, UniProt P32300); test: Agonist activity at delta opioid receptor in mouse vas deferens assessed as inhibition of electrically-stimulated muscle contraction; format: tissue-based
# Summary of the method: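 Electrically stimulated mouse vas deferens, a DOR-representative tissue assay. Means of 3–4 experiments.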
# Mu-type opioid receptor [16] = target: Mu-type opioid receptor (Rattus norvegicus, UniProt P33535); test: Displacement of [3H]DAMGO from mu opioid receptor in rat brain membrane after 2 hrs; format: cell membranes
# Summary of the method: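 Rat brain membranes, with [3H]DAMGO as the MOR radioligand, measured as displacement binding. Values are means of 3–4 experiments.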
# [17] = target: Delta-type opioid receptor (Rattus norvegicus, UniProt P33533); test: Displacement of [3H]DSLET from delta opioid receptor in rat brain membrane after 2 hrs; format: cell membranes
# Summary of the method: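 Rat brain membranes, with [3H]DSLET as the DOR radioligand, measured as displacement binding. Values are means of 3–4 experiments.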
# Rattus norvegicus [18] = species: Rattus norvegicus; test: Antinociceptive activity in naive Wistar rat at 10 nmol, it after 30 mins by tail flick test analysis; format: functional, organism-based
# Summary of the method: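 Naïve rats dosed intrathecally, compared with vehicle-treated naïve rats. Tail-flick latency read 30 min after administration.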
# Rattus norvegicus [19] = test: Potency index, ratio of antiallodynic effect of compound to antiallodynic effect of morphine in it dosed naive Wistar rat at 0.8 to 3.5 nmol after 30 mins by cold plate test; format: functional
# Rattus norvegicus [20] = species: Rattus norvegicus; test: Antinociceptive activity in Wistar rat model of chronic constriction injury-induced neuropathic pain assessed as reduction in hyperalgesia at 0.8 nmol, it QD for 6 consecutive days by cols plate test; format: functional, organism-based
# Summary of the method: (§3)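 Starting day 7 after sciatic nerve CCI, rats got 0.8 nmol i.t. once daily for 6 consecutive days. Allodynia was read by von Frey and hyperalgesia by cold plate. Comparisons were against vehicle-treated CCI rats and against rats given morphine 3.5 nmol i.t. on the same schedule.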
# Rattus norvegicus [21] = species: Rattus norvegicus; test: Antinociceptive activity in Wistar rat model of chronic constriction injury-induced neuropathic pain assessed as reduction in hyperalgesia at 0.8 nmol, it QD for 6 consecutive days measured on day-4 and day-5 by cold plate test relative to morphine; format: functional, organism-based; summary of the method: as §3
# Rattus norvegicus [22] = test: Antinociceptive activity in Wistar rat model of chronic constriction injury-induced neuropathic pain assessed as reduction in hyperalgesia at 0.8 nmol dosed on day7 after tolerance development with morphine dosed at 3.5 nmol, it QD for 6 days by cold plate test; format: functional, organism-based
# Summary of the method: (§4)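 Rats with sciatic nerve CCI got morphine 3.5 nmol i.t. once daily for 6 days, starting day 7 after CCI. On day 7 of repeated dosing (day 14 after CCI) they received a single i.t. dose of 0.8 nmol. Allodynia was read by von Frey and hyperalgesia by cold plate. Each was compared with pretest, with day 6 and with day 1 of dosing.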
# Rattus norvegicus [23] = test: Antinociceptive activity in Wistar rat model of chronic constriction injury-induced neuropathic pain assessed as reduction in allodynia at 0.8 nmol dosed on day7 after tolerance development with morphine dosed at 3.5 nmol, it QD for 6 days by von Frey test; format: functional, organism-based; summary of the method: as §4
# Rattus norvegicus [24] = species: Rattus norvegicus; test: Antinociceptive activity in naive Wistar rat at 8 nmol, it after 2 hrs by tail flick test analysis; format: functional, organism-based
# Summary of the method: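 Naïve rats got an intrathecal dose. The tail-flick response was followed over time up to 2 h after dosing.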
# Rattus norvegicus [25] = species: Rattus norvegicus; test: Antinociceptive activity in Wistar rat model of chronic constriction injury-induced neuropathic pain assessed as reduction in allodynia at 0.8 nmol, it QD for 6 consecutive days by von Frey test; format: functional, organism-based; summary of the method: as §3
# Rattus norvegicus [26] = test: Antinociceptive activity in it dosed naive Wistar rat after 30 mins by tail flick test analysis; format: functional, organism-based
# Summary of the method: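 Naïve rats were dosed intrathecally at several doses. Tail-flick latency was read 30 min after dosing and compared with vehicle-treated naïve rats.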
# Chain of Mu-type opioid receptor (Rattus norvegicus, UniProt P33535) (P33535 whole entry): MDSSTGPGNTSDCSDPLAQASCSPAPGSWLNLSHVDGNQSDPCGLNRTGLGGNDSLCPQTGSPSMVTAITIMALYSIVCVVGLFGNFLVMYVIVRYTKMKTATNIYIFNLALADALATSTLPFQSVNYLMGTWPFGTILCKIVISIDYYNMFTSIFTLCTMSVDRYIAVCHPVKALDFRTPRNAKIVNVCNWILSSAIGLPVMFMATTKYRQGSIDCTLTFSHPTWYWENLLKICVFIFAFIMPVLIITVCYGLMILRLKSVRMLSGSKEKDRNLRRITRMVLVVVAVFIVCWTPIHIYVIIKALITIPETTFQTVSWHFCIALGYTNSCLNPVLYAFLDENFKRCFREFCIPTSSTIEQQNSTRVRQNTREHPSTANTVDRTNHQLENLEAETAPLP
# Chain of Mu-type opioid receptor (Cavia porcellus, UniProt P97266) (P97266 whole entry): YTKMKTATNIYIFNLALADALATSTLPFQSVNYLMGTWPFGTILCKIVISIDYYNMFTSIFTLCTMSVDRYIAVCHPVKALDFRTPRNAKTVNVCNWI
# Chain of Delta-type opioid receptor (Mus musculus, UniProt P32300) (P32300 whole entry): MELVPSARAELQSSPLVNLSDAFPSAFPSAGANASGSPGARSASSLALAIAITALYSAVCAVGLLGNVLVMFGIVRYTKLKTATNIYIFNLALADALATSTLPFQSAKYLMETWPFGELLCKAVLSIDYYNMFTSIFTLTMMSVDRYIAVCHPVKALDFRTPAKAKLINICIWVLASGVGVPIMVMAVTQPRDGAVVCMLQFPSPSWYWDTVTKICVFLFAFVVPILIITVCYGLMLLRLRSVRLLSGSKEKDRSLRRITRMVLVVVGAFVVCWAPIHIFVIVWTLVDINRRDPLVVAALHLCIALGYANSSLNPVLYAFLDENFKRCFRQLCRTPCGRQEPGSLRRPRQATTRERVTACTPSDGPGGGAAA
# Chain of Substance-P receptor (P25103 whole entry): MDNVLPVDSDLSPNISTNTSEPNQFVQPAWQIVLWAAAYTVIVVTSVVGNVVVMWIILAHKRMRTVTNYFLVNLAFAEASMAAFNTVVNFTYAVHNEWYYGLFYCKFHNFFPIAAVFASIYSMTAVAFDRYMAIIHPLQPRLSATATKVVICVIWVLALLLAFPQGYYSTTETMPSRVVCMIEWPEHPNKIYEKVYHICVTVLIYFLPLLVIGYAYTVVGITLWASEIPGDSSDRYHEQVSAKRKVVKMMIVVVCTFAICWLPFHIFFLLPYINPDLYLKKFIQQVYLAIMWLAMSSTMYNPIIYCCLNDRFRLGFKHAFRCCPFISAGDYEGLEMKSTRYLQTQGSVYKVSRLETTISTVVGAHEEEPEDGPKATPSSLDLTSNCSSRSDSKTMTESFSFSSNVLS
# Chain of Delta-type opioid receptor (Rattus norvegicus, UniProt P33533) (P33533 whole entry): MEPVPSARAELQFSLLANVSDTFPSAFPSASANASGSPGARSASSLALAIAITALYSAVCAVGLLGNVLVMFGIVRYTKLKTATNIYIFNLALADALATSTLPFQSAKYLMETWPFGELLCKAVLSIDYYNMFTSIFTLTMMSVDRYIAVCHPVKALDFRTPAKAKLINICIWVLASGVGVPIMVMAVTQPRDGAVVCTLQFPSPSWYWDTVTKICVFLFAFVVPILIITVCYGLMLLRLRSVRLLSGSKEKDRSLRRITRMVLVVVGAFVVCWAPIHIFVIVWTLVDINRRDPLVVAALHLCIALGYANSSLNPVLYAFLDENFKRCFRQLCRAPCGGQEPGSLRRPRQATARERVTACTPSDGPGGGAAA
SMILES,Activity (Rattus norvegicus [3]),Activity (Rattus norvegicus [4]),Ratio (Rattus norvegicus [5]),Activity (Rattus norvegicus [6]),Ki (Substance-P receptor),IC50 (Mu-type opioid receptor [14]),IC50 [15],Ki (Mu-type opioid receptor [16]),Ki [17],also measured
CN1CC[C@]23c4c5ccc(O)c4O[C@H]2[C@@H](O)C=C[C@H]3[C@H]1C5 [MORPHINE],Active,Active,3.5,inactive,–,–,–,–,–,Activity (Rattus norvegicus [1]): Active; Activity (Rattus norvegicus [2]): Active; Activity (Rattus norvegicus [7]): Active
Cc1cc(O)cc(C)c1C[C@H](N)C(=O)N[C@H](CCCNC(=N)N)C(=O)N[C@H]1Cc2ccccc2CN(CCC(=O)N(C)[C@@H]2CCN(C(=O)c3cc(C(F)(F)F)cc(C(F)(F)F)c3)C[C@@H]2c2ccccc2)C1=O,Active,Active,3.5,inactive,1.4 nM,13 nM,12.6 nM,1.82 nM,11.2 nM,Activity (Rattus norvegicus [8]): inactive; Activity (Rattus norvegicus [9]): inactive; Activity (Rattus norvegicus [10]): Active; Activity (Rattus norvegicus [11]): Active; Activity (Rattus norvegicus [12]): Active; Activity (Rattus norvegicus [13]): Active; Activity (Rattus norvegicus [18]): Active; Ratio (Rattus norvegicus [19]): 3.5
Cc1cc(O)cc(C)c1C[C@H](N)C(=O)N[C@H](CCCNC(=N)N)C(=O)N[C@H]1Cc2ccccc2CN(CCC(=O)N2CC[C@@H](C(=O)N(C)Cc3cc(C(F)(F)F)cc(C(F)(F)F)c3)[C@H](c3ccccc3)C2)C1=O,–,–,–,–,1.9 nM,30.1 nM,10.3 nM,3.07 nM,7.07 nM,–
Cc1cc(O)cc(C)c1C[C@H](N)C(=O)N[C@H](CCCNC(=N)N)C(=O)N[C@@H](Cc1ccccc1)C(=O)N[C@@H](CCCCN)CC(N)=O,–,–,–,–,–,5.9 nM,7.7 nM,0.187 nM,290 nM,–
Cc1cc(O)cc(C)c1C[C@H](N)C(=O)N[C@H](CCCNC(=N)N)C(=O)N[C@@H](Cc1ccccc1)C(=O)N[C@@H](CCCCN)CC(=O)N1CC[C@@H](C(=O)N(C)Cc2cc(C(F)(F)F)cc(C(F)(F)F)c2)[C@H](c2ccccc2)C1,–,–,–,–,2.2 nM,538 nM,1660 nM,20.2 nM,> 1000 nM,–
Cc1cc(O)cc(C)c1C[C@H](N)C(=O)N[C@H](CCCNC(=N)N)C(=O)N[C@@H](Cc1ccccc1)C(=O)N[C@@H](CCCCN)C(=O)N1CCN([C@@H]2CCN(C(=O)c3cc(C(F)(F)F)cc(C(F)(F)F)c3)C[C@@H]2c2ccccc2)CC1,–,–,–,–,0.99 nM,137 nM,384 nM,9.91 nM,533 nM,–
Cc1cc(O)cc(C)c1C[C@H](N)C(=O)N[C@H](CCCNC(=N)N)C(=O)N[C@@H](Cc1ccccc1)C(=O)N[C@@H](CCCCN)C(=O)N(C)[C@@H]1CCN(C(=O)c2cc(C(F)(F)F)cc(C(F)(F)F)c2)C[C@@H]1c1ccccc1,–,–,–,–,1.1 nM,70.2 nM,814 nM,54 nM,> 1000 nM,–
Cc1cc(O)cc(C)c1C[C@H](N)C(=O)N[C@H](CCCNC(=N)N)C(=O)N[C@H]1Cc2ccccc2CN(CCC(=O)N2CCN([C@@H]3CCN(C(=O)c4cc(C(F)(F)F)cc(C(F)(F)F)c4)C[C@@H]3c3ccccc3)CC2)C1=O,Active,Active,3.5,inactive,1.4 nM,20.3 nM,14.1 nM,1.18 nM,10.6 nM,Activity (Rattus norvegicus [20]): Active; Activity (Rattus norvegicus [21]): Active; Activity (Rattus norvegicus [11]): Active; Activity (Rattus norvegicus [22]): Active; Activity (Rattus norvegicus [23]): Active; Activity (Rattus norvegicus [24]): Active; Ratio (Rattus norvegicus [19]): 3.5; Activity (Rattus norvegicus [25]): inactive
Cc1cc(O)cc(C)c1C[C@H](N)C(=O)N[C@H](CCCNC(=N)N)C(=O)N[C@@H](Cc1ccccc1)C(=O)N[C@@H](CCCCN)C(=O)N1CC[C@@H](C(=O)N(C)Cc2cc(C(F)(F)F)cc(C(F)(F)F)c2)[C@H](c2ccccc2)C1,–,–,–,–,1.2 nM,658 nM,349 nM,39.8 nM,339 nM,–
CN[C@@H]1CCN(C(=O)c2cc(C(F)(F)F)cc(C(F)(F)F)c2)C[C@@H]1c1ccccc1,Active,Active,–,inactive,–,–,–,–,–,Activity (Rattus norvegicus [26]): inactive
